From PubChem
MEKK2 WT-MEK5: modulators of MEK5 binding to wildtype MEKK2, primary screen, biochemical, multiplex bead flow cytometry, Alexa488-MEK5; Mitogen-activated protein kinase kinase kinase 2 (Homo sapiens), Q9Y2U5; Alexa488-MEK5 binding to MEKK2 WT; actives lie on both sides; binding response (% of control), % at 10 µM; 290,000 compounds, 1.1% hits; AID 1531, 2009; in the data active means binding response below about 67% or above about 130%
ABCB1 inh: ABCB1 efflux pump inhibitors, primary screen, cell-based, multiplex, flow cytometry, ABCG2 counter-screen; CCRF-Adr cells, JC-1 efflux; 190,000 compounds, 0.067% hits; inhibition, % at 6.6 µM; ATP-dependent translocase ABCB1 (Homo sapiens), P08183; in the data active means inhibition above about 40%;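 further: higher value means more JC-1 retained so stronger ABCB1 efflux block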
ABCG2 inh: ABCG2 efflux pump inhibitors, primary screen, multiplex with ABCB1, IgMXP3 cells, flow cytometry | AID 1325, 2008 | 190,000 compounds, 0.1% hits | JC-1 efflux | inhibition, % at 6.6 µM | Broad substrate specificity ATP-binding cassette transporter ABCG2 (Homo sapiens), Q9UNQ0;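 active means inhibition above 80%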
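Test system: IgMXP3 (ABCG2) plus far-red-tagged CCRF-Adr (ABCB1) cells. Reagent: JC-1 dye as substrate. Timing: 10 min exposure at 25 °C with rotation, no wash. Measured by: flow cytometric JC-1 green MFI at 530 nm. Read-out: percent efflux inhibition, scaled nicardipine 100% to DMSO 0%. Control set: nicardipine and DMSO wells.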
Efflux pump mplx: inhibitors of Candida efflux pumps in yeast, primary screen, S. cerevisiae, Nile Red, multiplex; inhibition, % at 10 µM; 330,000 compounds, 0.44% hits; S. cerevisiae Candida pump triplex; AID 485275, 2010;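 active means plate passing quality check with inhibition over a set limit, or well fluorescence over plate mean plus 4 SD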;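 further: Nile Red retained in pooled yeast measured as flow cytometry median fluorescence; higher means more Nile Red kept so more efflux inhibition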
MEKK2mut PB1 HTS: MEK5 binding signal on mutant MEKK2 PB1, primary screen, biochemical, multiplex bead flow cytometry, Alexa488-MEK5; 290,000 compounds, 0.35% hits; percent response, % at 10 µM; Alexa488-MEK5 binding to MEKK2 mutant; in the data active means percent response above about 24%, passing the limit was not always enough
MEKK3 PB1 HTS: modulators of MEKK3-MEK5 PB1 binding, primary screen, biochemical, wildtype MEKK3, multiplex bead flow cytometry, Alexa488-MEK5; AID 1529, 2009; bead-based flow cytometry, Alexa488-MEK5 binding to MEKK3; actives lie on both sides; 0 = blocked by unlabeled MEK5, 100 = vehicle; binding response (% of control), % at 10 µM; 290,000 compounds, 1.4% hits;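 active means binding response more than 3 SD above or below the average of its plate-row segment, actives on both sides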;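 further: Alexa488 bead fluorescence after subtracting the streptavidin-only scavenger bead signal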
Target sequence (Q99759 whole entry, looked up): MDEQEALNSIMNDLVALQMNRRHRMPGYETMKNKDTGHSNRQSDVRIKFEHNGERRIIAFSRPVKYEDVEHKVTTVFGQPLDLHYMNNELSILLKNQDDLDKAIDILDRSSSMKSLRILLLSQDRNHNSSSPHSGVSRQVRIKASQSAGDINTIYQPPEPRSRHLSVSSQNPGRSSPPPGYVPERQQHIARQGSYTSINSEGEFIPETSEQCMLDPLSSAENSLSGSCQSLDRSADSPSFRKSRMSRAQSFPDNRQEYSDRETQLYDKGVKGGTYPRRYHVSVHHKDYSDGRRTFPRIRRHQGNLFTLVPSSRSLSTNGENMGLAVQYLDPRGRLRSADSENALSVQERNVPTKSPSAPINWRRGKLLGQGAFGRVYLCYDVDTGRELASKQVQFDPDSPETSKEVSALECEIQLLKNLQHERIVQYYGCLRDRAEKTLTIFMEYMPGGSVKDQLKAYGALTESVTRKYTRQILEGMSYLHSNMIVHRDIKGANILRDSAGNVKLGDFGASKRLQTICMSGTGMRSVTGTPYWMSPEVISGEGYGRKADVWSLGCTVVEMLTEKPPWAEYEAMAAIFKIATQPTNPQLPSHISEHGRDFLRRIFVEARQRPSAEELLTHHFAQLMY
MEKK2wt confirm: modulators of MEK5 binding to wildtype MEKK2, confirmation, biochemical, single concentration, multiplex bead flow cytometry | Alexa488-MEK5 binding to MEKK2 WT; actives lie on both sides | binding response (% of control), % at 10 µM | AID 1892, 2009 | shares compounds with MEKK3 PB1 HTS | 5,900 compounds, 2.4% hits; in the data active means binding response below about 16% or above about 210%; inactive means in between
MEKK2mut confirm: mutant MEKK2 PB1-MEK5 binding signal retest – biochemical, single concentration, multiplex bead flow cytometry, confirmation. shares compounds with MEKK3 PB1 HTS. Alexa488-MEK5 binding to MEKK2 mutant. percent response, % at 10 µM. 5,900 compounds, 2% hits. AID 1893, 2009; in the data active means percent response mostly above about 71%, no sharp cut-off; inactive means mostly below about 38%;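 further: higher means compound restores mutant binding toward wildtype level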
MEKK3-MEK5 inh: MEKK3 wild-type PB1 binding to MEK5, inhibitors, confirmation, biochemical, bead multiplex flow cytometry, single concentration, wildtype | AID 1894, 2009 | 5,900 compounds, 1.8% hits | Alexa488-MEK5 binding to MEKK3; hits give low values | shares compounds with MEKK3 PB1 HTS | binding response (% of control), % at 10 µM;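 active means binding response below 72% of control, or above a set upper limit, though filed actives all read lower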
Numbers stand for hits; – = inactive; · = no result given; [ ] = remark or other dose. Hits are enriched below; roughly 2.5% of the tested compounds scored in any of these assays.

SMILES | MEKK2 WT-MEK5 | ABCB1 inh | ABCG2 inh | Efflux pump mplx | MEKK2mut PB1 HTS | MEKK3 PB1 HTS | MEKK2wt confirm | MEKK2mut confirm | MEKK3-MEK5 inh
Cc1ccc(C(=O)N/N=C(\CC(C)C)c2ccccc2)cc1 | – | – | – | – | – | – | · | · | ·
NS(=O)(=O)c1ccc(NC(=O)COC(=O)Cn2cnc3ccccc3c2=O)cc1 | · | · | · | – | · | · | · | · | ·
C/C(=N\NC(=O)c1ccc(Br)cc1)C1C(=O)c2ccccc2C1=O | – | – | – | – | – | – | · | · | ·
O=C(O)c1cccc(Nc2nc(-c3ccc([N+](=O)[O-])cc3)nc3ccccc23)c1 | – | · | · | – | – | – | · | · | ·
COCc1[nH]nc2c1C1(C(=O)N(C)c3ccccc31)C(C#N)=C(N)O2 (centres undefined) | – | – | – | – | – | 79.0[inhibitor] | – | – | –
COc1ccc(C)cc1Nc1n[n+](-c2ccccc2)c(-c2ccc(N(C)C)cc2)s1 | 142 | · | · | – | 46 | – | – | – | –
CCOC(=O)c1ccccc1-n1c(C)cc(C2N=C(N)Nc3nc4ccccc4n32)c1C (centres undefined) | 146.0 | – | – | – | – | – | – | – | –
CCn1c(COc2cc(C)ccc2C(C)C)nnc1SCC(=O)Nc1nccs1 | – | – | – | – | – | – | · | · | ·
Fc1ccccc1CNC(=S)Nc1cccc(C(F)(F)F)c1 | – | – | – | – | – | 134.0 | – | – | –
C#CCOCCOCCOCCNc1nc(N2CCN(C(=O)[C@H](Cc3cc4ccccc4[nH]3)n3cc([C@@H](N)C(C)CC)nn3)CC2)nc(N2CCN(C(=O)[C@H](Cc3cc4ccccc4[nH]3)n3cc([C@@H](N)Cc4ccc(O)cc4)nn3)CC2)n1 (some centres undefined) | 313 | – | – | – | 162 | – | 266 | 104 | –
N#Cc1c(-c2ccc3c(c2)OCO3)csc1N | – | – | – | – | – | 123.0 | – | – | –
CCN1CCN(c2c(Cl)cccc2NC(=O)c2ccc3c(c2)OCCO3)CC1 | – | – | – | – | – | 48[inhibitor] | – | – | –
O=C(CCc1ccccc1)NCCSc1ccccc1 | – | – | – | – | – | – | · | · | ·
CCN(CC)CCOC(=O)c1ccc(N/C=C(/C#N)c2nc(-c3ccc(OC)cc3)cs2)cc1 | – | · | · | – | – | 22[inhibitor] | 212 | – | –
OC(COc1cccc2ccccc12)CN1CCN(c2ccccc2)CC1 (centres undefined) | – | · | · | – | – | – | · | · | ·
COc1cccc(CN2CCCC(C(=O)N3CCCCC3)C2)c1 (centres undefined) | – | · | · | – | – | – | · | · | ·
CCCn1c(C)cc(C(=O)CSc2nc3nc(C)cc(C)n3n2)c1C | – | – | – | – | – | 135.0 | – | – | –
COc1cccc(NC(=O)N2CCCC2C(=O)NCc2ccccc2F)c1 (centres undefined) | – | – | – | – | – | – | · | · | ·
CC(C(=O)N1CCN(Cc2ccc3c(c2)OCO3)CC1)c1ccc([N+](=O)[O-])cc1 (centres undefined) | – | – | – | – | – | – | · | · | ·
Cc1ccc(NC(=O)c2nc[nH]c2C(=O)N2CCC(C)CC2)cc1 | – | · | · | – | – | – | · | · | ·
O=C(COc1ccccc1Cl)N1CCN(c2ccc([N+](=O)[O-])c(N3CCOCC3)c2)CC1 | – | – | – | – | – | – | · | · | ·
O=C(CSc1nnc(-c2c[nH]c3ccccc23)o1)NCC1CCCO1 (centres undefined) | · | · | · | – | · | · | · | · | ·
